Measured values from ChEMBL document CHEMBL1148911, “Ardisinones A-E, novel diarylundecanones from Ardisia arborescens” (J Nat Prod, 2004).
Active and inactive are the calls of the source.

What was measured:
Format in all cases: functional, organism-based
Candida albicans = test: Antibacterial activity against Candida albicans after 48 hrs by disk diffusion assay
Method in brief: (§1)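 Agar disk diffusion. Each organism was grown on agar medium, and plates were inoculated by spreading a spore or cell suspension evenly over the agar surface to give confluent growth. Compound-loaded disks were applied, and the zone of inhibition around each disk was measured at 24 and 48 h.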

[1] = tested on: Mycolicibacterium smegmatis; test: Antibacterial activity against Mycobacterium smegmatis after 24 hrs by disk diffusion assay; method in brief: as §1
Bacillus subtilis = test: Antibacterial activity against Bacillus subtilis after 24 hrs by disk diffusion assay; method in brief: as §1
Staphylococcus aureus = test: Antibacterial activity against Staphylococcus aureus after 24 hrs by disk diffusion assay; method in brief: as §1
Aspergillus niger = test: Antibacterial activity against Aspergillus niger after 48 hrs by disk diffusion assay; method in brief: as §1
Escherichia coli = test: Antibacterial activity against Escherichia coli after 24 hrs by disk diffusion assay; method in brief: as §1

Measured: Activity

COc1cc(O)c(C(=O)CCCCCCCCCCc2c(O)cccc2OC(C)=O)c(O)c1
inactive: Candida albicans | [1] | Bacillus subtilis | Staphylococcus aureus | Aspergillus niger | Escherichia coli

COc1cc(O)c(C(=O)CCCCCCCCCCc2c(O)cccc2O)c(O)c1
inactive: Candida albicans | [1] | Bacillus subtilis | Staphylococcus aureus | Aspergillus niger | Escherichia coli
